From ChEMBL document CHEMBL1123193, “The lysine pathway as a target for a new genera of synthetic antibacterial antibiotics?” (1986)
In brackets after ≈: the same amount, converted by molar mass.

Key:
Escherichia coli [1] = assay: Minimum inhibitory concentration required for the inhibition of Escherichia coli ATCC 9637; format: functional
In short: (§1)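 Agar dilution on Davis and Mingioli solid medium, supplemented with amino acids where needed. MIC taken as the lowest concentration giving complete growth inhibition, expressed in micrograms.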

Pseudomonas aeruginosa [2] = assay: Not Plasmodium species; format: functional
Escherichia coli [3] = assay: Percent of inhibition of diaminopimelic acid decarboxylase at 5 mmol of amino acids, 1.05 mmol/L of labeled meso-DAP, and 32 umol/L of PLP
In short: (§2)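 Enzyme was meso-DAP decarboxylase isolated and purified from E. coli ATCC 9637. Inhibition measured as decarboxylation of labeled meso-DAP in the presence of the test amino acid.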

Escherichia coli [4] = assay: Percent of inhibition of diaminopimelic acid decarboxylase at 1 mmol of amino acids, 1.05 mmol/L of labeled meso-DAP, and 32 umol/L of PLP; in short: as §2
Escherichia coli [5] = assay: Percent of inhibition of diaminopimelic acid decarboxylase at 10 mmol of amino acids, 1.05 mmol/L of labeled meso-DAP, and 32 umol/L of PLP; in short: as §2
Escherichia coli [6] = assay: Compound is evaluated for the growth of Escherichia coli W7 in the presence lysine in liquid medium; Growth is observed; format: functional, organism-based
Citrobacter freundii = assay: Minimum inhibitory concentration compared to D-cycloserine, against Citrobacter freundii 55.13; format: functional; in short: as §1
Escherichia coli [7] = assay: Percent of inhibition of DAP decarboxylase at 10 mmol of amino acids, 1.05 mmol/L of labeled meso-DAP, and 32 umol/L of PLP; in short: as §2
Escherichia coli [8] = assay: Minimum inhibitory concentration compared to D-cycloserine, against Escherichia coli ATCC 9637; format: functional; in short: as §1
Escherichia coli [9] = assay: Minimum inhibitory concentration compared to D-cycloserine, against Escherichia coli DC2; format: functional; in short: as §1
Escherichia coli [10] = assay: Minimum inhibitory concentration compared to D-cycloserine, against Escherichia coli UB 1005; format: functional; in short: as §1
Klebsiella pneumoniae = assay: Minimum inhibitory concentration compared to D-cycloserine, against Klebsiella pneumoniae 53.153; format: functional; in short: as §1
Pseudomonas aeruginosa [11] = assay: Minimum inhibitory concentration compared to D-cycloserine, against Pseudomonas aeruginosa A22; format: functional; in short: as §1
[12] = test system: Providencia alcalifaciens; assay: Minimum inhibitory concentration compared to D-cycloserine, against providencia alcalifaciens 58.62; format: functional; in short: as §1
Pseudomonas aeruginosa [13] = assay: Minimum inhibitory concentration required for the inhibition of Pseudomonas aeruginosa A22; format: functional; in short: as §1
Providencia rettgeri = assay: Minimum inhibitory concentration compared to D-cycloserine, against Proteus rettgeri 53.100; format: functional; in short: as §1
Serratia marcescens = assay: Minimum inhibitory concentration compared to D-cycloserine, against Serratia marcescens A 174; format: functional; in short: as §1
Serratia liquefaciens = assay: Minimum inhibitory concentration compared to D-cycloserine, against Serratia liquefaciens 52.56; format: functional; in short: as §1
[14] = Minimum inhibitory concentration compared to D-cycloserine, against Moraxella glucidolytica 52.90; format: functional; in short: as §1
Enterobacter cloacae [15] = assay: Minimum inhibitory concentration compared to D-cycloserine, against Enterobacter cloacae 60.22
Escherichia coli [16] = assay: Percent of inhibition of diaminopimelic acid decarboxylase at 2 mmol of amino acids, 1.05 mmol/L of labeled meso-DAP, and 32 umol/L of PLP; in short: as §2
Escherichia coli [17] = assay: Compound is evaluated for the inhibition of bacterial growth (Escherichia coli ATCC 9637) in the liquid medium at 1 mmol of amino acid; format: functional
In short: (§3)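 Davis and Mingioli liquid medium, 4.8 mL, inoculated with 0.2 mL of an 18-h liquid culture of the test organism, with 0.1 mL of compound solution added. Growth followed by absorbance at 660 nm. Percent inhibition calculated after 6 h at 37 °C.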

Escherichia coli [18] = assay: Compound is evaluated for the inhibition of bacterial growth (Escherichia coli ATCC 9637) in the liquid medium at 2 mmol of amino acid; format: functional; in short: as §3
Escherichia coli [19] = assay: Compound is evaluated for the inhibition of bacterial growth (Escherichia coli ATCC 9637) in the liquid medium at 5 mmol of amino acid; format: functional; in short: as §3
Escherichia coli [20] = assay: Percent of inhibition of v decarboxylase at 1 mmol of amino acids, 1.05 mmol/L of labeled meso-DAP, and 32 umol/L of PLP; in short: as §2
Escherichia coli [21] = assay: Percent of inhibition of diaminopimelic acid decarboxylase at 5 mmol of amino acid; in short: as §2
Escherichia coli [22] = assay: Percent of inhibition of diaminopimelic acid decarboxylase at 1 mmol of amino acid; in short: as §2
Escherichia coli [23] = assay: Percent of inhibition of diaminopimelic acid decarboxylase at 1 mmol of amino acid, 1.05 mmol/L of labeled meso-DAP, and 32 umol/L of PLP; in short: as §2
Escherichia coli [24] = assay: Percent of inhibition of diaminopimelic acid decarboxylase at 2 mmol of amino acid, 1.05 mmol/L of labeled meso-DAP, and 32 umol/L of PLP; in short: as §2
Enterobacter cloacae [25] = assay: Minimum inhibitory concentration compared to D-cycloserine, against Enterobacter cloacae 60.22; remark: listed apart in the source
Escherichia coli [26] = assay: Compound is evaluated for the growth of Escherichia coli W7 in the liquid medium at 100 ug/mL.; Absence of growth; format: functional, organism-based
Escherichia coli [27] = assay: Percent of inhibition of diaminopimelic acid decarboxylase at 5 mmol of amino acid, 1.05 mmol/L of labeled meso-DAP, and 32 umol/L of PLP; in short: as §2
Escherichia coli [28] = assay: Percent of inhibition of diaminopimelic acid decarboxylase at 10 mmol of amino acid, 1.05 mmol/L of labeled meso-DAP, and 32 umol/L of PLP; in short: as §2
[29] = Escherichia coli, ATCC 9637, read-out: MIC
[30] = Pseudomonas aeruginosa, read-out: MIC

C[C@@H]1O[C@@H]1P(=O)(O)O [FOSFOMYCIN]
MIC (Escherichia coli [1]; [29]): 16 µg/mL (≈ 116 µM) | MIC (Pseudomonas aeruginosa [2]): 32 µg/mL (≈ 232 µM)

C=C(CC(N)C(=O)O)CC(N)C(=O)O (stereo in doubt; 4) [listing 1 of 2 here]
inhibition (Escherichia coli [3]): 15% | inhibition (Escherichia coli [4]): 5% | inhibition (Escherichia coli [5]): 30% | Bacterial growth (Escherichia coli [6]): Growth

C=C(C[C@@H](N)C(=O)O)C[C@H](N)C(=O)O
MIC (Citrobacter freundii): 32 µg/mL (≈ 158 µM) | inhibition (Escherichia coli [3]): 22% | inhibition (Escherichia coli [7]): 30% | inhibition (Escherichia coli [4]): 8% | MIC (Escherichia coli [8]): 32 µg/mL (≈ 158 µM) | MIC (Escherichia coli [9]): 4 µg/mL (≈ 19.8 µM) | MIC (Escherichia coli [10]): 2 µg/mL (≈ 9.89 µM) | MIC (Escherichia coli [1]): 2 µg/mL (≈ 9.89 µM) | MIC (Klebsiella pneumoniae): 16 µg/mL (≈ 79.1 µM) | MIC (Pseudomonas aeruginosa [11]): 16 µg/mL (≈ 79.1 µM) | MIC [12]: 128 µg/mL (≈ 633 µM) | MIC (Pseudomonas aeruginosa [13]; [30]): 4 µg/mL (≈ 19.8 µM) | MIC (Providencia rettgeri): 64 µg/mL (≈ 317 µM) | MIC (Serratia marcescens): 4 µg/mL (≈ 19.8 µM) | MIC (Serratia liquefaciens): 2 µg/mL (≈ 9.89 µM) | MIC [14]: 16 µg/mL (≈ 79.1 µM) | MIC (Enterobacter cloacae [15]): 16 µg/mL (≈ 79.1 µM)

C/C(=C/C(N)C(=O)O)CC(N)C(=O)O (stereo unspecified)
inhibition (Escherichia coli [3]): 54% | inhibition (Escherichia coli [4]): 17% | inhibition (Escherichia coli [5]): 73% | inhibition (Escherichia coli [16]): 33% | Inhibition (Escherichia coli [17]): 0% | Inhibition (Escherichia coli [18]): 0% | Inhibition (Escherichia coli [19]): 55%

CC(N)(CCCC(N)C(=O)O)C(=O)O (stereo unspecified)
inhibition (Escherichia coli [3]): 35% | inhibition (Escherichia coli [20]): 8% | inhibition (Escherichia coli [16]): 18% | Inhibition (Escherichia coli [17]): 38% | Inhibition (Escherichia coli [18]): 74% | Inhibition (Escherichia coli [19]): 90% | MIC (Escherichia coli [1]): 512 µg/mL (≈ 2510 µM)

NC(/C=C(\Cl)CC(N)C(=O)O)C(=O)O (stereo unspecified)
inhibition (Escherichia coli [21]): 53% | inhibition (Escherichia coli [22]): 18% | Inhibition (Escherichia coli [19]): 50% | MIC (Escherichia coli [1]): > 128 µg/mL

C=C(C[C@@H](N)C(=O)O)C[C@@H](N)C(=O)O.C=C(C[C@H](N)C(=O)O)C[C@H](N)C(=O)O
MIC (Citrobacter freundii): 8 µg/mL | inhibition (Escherichia coli [3]): 10% | inhibition (Escherichia coli [4]): 5% | inhibition (Escherichia coli [5]): 20% | MIC (Escherichia coli [8]): 16 µg/mL | MIC (Escherichia coli [9]): 8 µg/mL | MIC (Escherichia coli [10]): 8 µg/mL | MIC (Escherichia coli [1]): 2 µg/mL | MIC (Klebsiella pneumoniae): 16 µg/mL | MIC (Pseudomonas aeruginosa [11]): 32 µg/mL | MIC [12]: 32 µg/mL | MIC (Pseudomonas aeruginosa [13]; [30]): 4 µg/mL | MIC (Providencia rettgeri): 64 µg/mL | MIC (Serratia marcescens): 4 µg/mL | MIC (Serratia liquefaciens): 4 µg/mL | MIC [14]: 8 µg/mL | MIC (Enterobacter cloacae [15]): 16 µg/mL

CC(N)(/C=C/CC(N)C(=O)O)C(=O)O (stereo unspecified)
inhibition (Escherichia coli [23]): 0% | inhibition (Escherichia coli [24]): 0% | Inhibition (Escherichia coli [18]): 0% | Inhibition (Escherichia coli [19]): 0%

C=C(CC(N)C(=O)O)CC(N)C(=O)O (stereo in doubt; 4) [listing 2 of 2 here]
MIC (Citrobacter freundii): 16 µg/mL (≈ 79.1 µM) | MIC (Escherichia coli [8]): 32 µg/mL (≈ 158 µM) | MIC (Escherichia coli [9]): 32 µg/mL (≈ 158 µM) | MIC (Escherichia coli [10]): 2 µg/mL (≈ 9.89 µM) | Inhibition (Escherichia coli [17]): 90% | Inhibition (Escherichia coli [18]): 90% | Inhibition (Escherichia coli [19]): 95% | MIC (Escherichia coli [1]): 2 µg/mL (≈ 9.89 µM) | MIC (Klebsiella pneumoniae): 32 µg/mL (≈ 158 µM) | MIC (Pseudomonas aeruginosa [11]): 16 µg/mL (≈ 79.1 µM) | MIC [12]: 128 µg/mL (≈ 633 µM) | MIC (Pseudomonas aeruginosa [13]): 4 µg/mL (≈ 19.8 µM) | MIC (Providencia rettgeri): 128 µg/mL (≈ 633 µM) | MIC (Serratia marcescens): 2 µg/mL (≈ 9.89 µM) | MIC (Serratia liquefaciens): 2 µg/mL (≈ 9.89 µM) | MIC [14]: 16 µg/mL (≈ 79.1 µM) | MIC (Enterobacter cloacae [25]): 16 µg/mL (≈ 79.1 µM)

CC1(C)S[C@@H]2[C@H](NC(=O)[C@H](N)c3ccccc3)C(=O)N2[C@H]1C(=O)O [AMPICILLIN]
MIC (Escherichia coli [1]; [29]): 5 µg/mL (≈ 14.3 µM) | MIC (Pseudomonas aeruginosa [2]): 512 µg/mL (≈ 1470 µM)

N[C@H](CCC[C@H](N)C(=O)O)C(=O)O
Bacterial growth (Escherichia coli [26]): Absence of growth

C=C(CC(N)C(=O)O)CC(N)C(=O)O (single isomer, unassigned; (-))
MIC (Escherichia coli [1]; Escherichia coli, ATCC 9637): 4 µg/mL (≈ 19.8 µM) | MIC (Pseudomonas aeruginosa [13]; [30]): 4 µg/mL (≈ 19.8 µM)

NCCCC[C@H](N)C(=O)O
Bacterial growth (Escherichia coli [26]): Absence of growth

CC(CC(N)C(=O)O)CC(N)C(=O)O (stereo unspecified)
inhibition (Escherichia coli [27]): 43% | inhibition (Escherichia coli [23]): 12% | inhibition (Escherichia coli [28]): 55% | Inhibition (Escherichia coli [18]): 0% | Inhibition (Escherichia coli [19]): 0%

C=C(CC(N)C(=O)O)CC(N)C(=O)O (stereo in doubt; (+)-4)
MIC (Escherichia coli [1]): 6 µg/mL (≈ 29.7 µM) | MIC (Pseudomonas aeruginosa [13]): 6 µg/mL (≈ 29.7 µM)

C/C(=C\C(N)C(=O)O)CC(N)C(=O)O (stereo unspecified)
inhibition (Escherichia coli [3]): 50% | inhibition (Escherichia coli [16]): 20% | Inhibition (Escherichia coli [17]): 0% | Inhibition (Escherichia coli [18]): 21% | Inhibition (Escherichia coli [19]): 50%

NC(/C=C/CC(N)C(=O)O)C(=O)O (stereo unspecified)
inhibition (Escherichia coli [23]): 65% | inhibition (Escherichia coli [24]): 77% | Inhibition (Escherichia coli [17]): 0% | Inhibition (Escherichia coli [18]): 0% | Inhibition (Escherichia coli [19]): 0%

N[C@@H]1CONC1=O [CYCLOSERINE]
MIC (Citrobacter freundii): 2 µg/mL (≈ 19.6 µM) | MIC (Escherichia coli [8]): 0.5 µg/mL (≈ 4.9 µM) | MIC (Escherichia coli [9]): 128 µg/mL (≈ 1250 µM) | MIC (Escherichia coli [10]): 32 µg/mL (≈ 313 µM) | MIC (Escherichia coli [1]; [29]): 0.25 µg/mL (≈ 2.45 µM) | MIC (Klebsiella pneumoniae): 8 µg/mL (≈ 78.4 µM) | MIC (Pseudomonas aeruginosa [11]): 64 µg/mL (≈ 627 µM) | MIC [12]: 8 µg/mL (≈ 78.4 µM) | MIC (Pseudomonas aeruginosa [2]): 128 µg/mL (≈ 1250 µM) | MIC (Providencia rettgeri): 128 µg/mL (≈ 1250 µM) | MIC (Serratia marcescens): 128 µg/mL (≈ 1250 µM) | MIC (Serratia liquefaciens): 8 µg/mL (≈ 78.4 µM) | MIC [14]: 128 µg/mL (≈ 1250 µM) | MIC (Enterobacter cloacae [15]): 2 µg/mL (≈ 19.6 µM)
